The Kd is the concentration at which binding is half-saturated. Read a low Kd as tighter binding. The IC50 is the concentration that gives 50% inhibition. High values mean a need for much substance, low ones inhibition by little substance. The term GI50 denotes the concentration giving 50% growth inhibition. A higher GI50 goes with less potent growth inhibition. What is called Tmax is the time from dosing to the highest level. A word on the Cmax: it is the maximum level reached in the sampled fluid or tissue. For orientation: AUC means concentration integrated over time. Read a low AUC as less exposure. The clearance is the volume of plasma or blood freed of the substance per unit of time. A higher clearance goes with efficient removal. Broadly, the Vdss is a proportionality between amount in the body and measured concentration, not a real space. Higher therefore signals extensive tissue distribution.

The target in one series is T1, Menin (Homo sapiens, UniProt O00255).
T1 sequence (O00255 whole entry): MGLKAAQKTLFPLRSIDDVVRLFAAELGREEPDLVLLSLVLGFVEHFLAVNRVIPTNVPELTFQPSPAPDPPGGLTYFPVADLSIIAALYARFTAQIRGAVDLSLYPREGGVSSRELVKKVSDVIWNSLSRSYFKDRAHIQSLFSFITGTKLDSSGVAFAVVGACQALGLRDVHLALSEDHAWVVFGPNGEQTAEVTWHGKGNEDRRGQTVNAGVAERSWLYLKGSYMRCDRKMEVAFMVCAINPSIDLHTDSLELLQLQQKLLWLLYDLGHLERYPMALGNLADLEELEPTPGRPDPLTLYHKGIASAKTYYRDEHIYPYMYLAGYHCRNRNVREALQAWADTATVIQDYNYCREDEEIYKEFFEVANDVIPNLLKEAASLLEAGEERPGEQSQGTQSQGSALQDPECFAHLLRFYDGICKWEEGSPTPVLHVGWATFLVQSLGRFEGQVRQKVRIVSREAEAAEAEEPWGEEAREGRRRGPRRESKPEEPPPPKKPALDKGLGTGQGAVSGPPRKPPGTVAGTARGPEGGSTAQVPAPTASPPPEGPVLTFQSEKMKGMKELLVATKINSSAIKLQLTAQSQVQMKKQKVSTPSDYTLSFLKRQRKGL
The series can be described thus: Binding affinity to menin (unknown origin).

Series [1] addresses Menin/Histone-lysine N-methyltransferase MLL (Homo sapiens, UniProt O00255). Nature of the series: Inhibition of menin-MLL interaction (unknown origin) after 1 hr by fluorescence polarization assay. It is filed as protein assay. For orientation: In fluorescence polarisation assays a small probe gives low polarisation when free and higher when bound to something large.
Series [2] in a line: Growth inhibition of MLL-AF9 transformed mouse bone marrow cells after 7 days by MTT assay. The settings on record: Bone marrow cell, 168 h. It is filed as functional.
Series [3] in a line: Growth inhibition of Hoxa9/Meis1 transformed mouse bone marrow cells after 7 days by MTT assay. Format: functional. As to conditions: Bone marrow cell, 168 h.
Another series relates to Bone marrow cell. Nature of the series: Selectivity index, ratio of GI50 for Hoxa9/Meis1 transformed mouse bone marrow cells to GI50 for MLL-AF9 transformed mouse bone marrow cells. It is filed as functional.
Series [4] in a line: Half life in CD-1 mouse liver microsomes at 1 uM after 3 to 60 mins by LC-MS/MS analysis. Format: ADME. (In general: Liver microsomes are vesicles of endoplasmic reticulum, rich in cytochrome P450 enzymes.)
Series [5] relates to Mus musculus. The series can be described thus: Tmax in C57BL/6 mouse plasma at 30 mg/kg, po after 24 hrs by LC-MS/MS analysis. Format: ADME, organism-based. The settings on record: in vivo. An outline of the steps: (§1)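 Female C57BL/6 mice dosed iv at 15 mg/kg or orally at 30 mg/kg in 25% DMSO/25% PEG-400/50% PBS (v/v). Serial 50 μL blood samples collected over 24 h (8 h in one experiment), spun to plasma; concentrations by validated LC-MS/MS in positive-ion MRM mode; parameters from noncompartmental analysis.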

Series [6] has as its system Mus musculus. The series can be described thus: Cmax in C57BL/6 mouse plasma at 30 mg/kg, po after 24 hrs by LC-MS/MS analysis. Details: dose 30 mg/kg, route oral. Format: ADME, organism-based. The settings on record: in vivo. The method in brief:
as §1

For series [7], the system named is Mus musculus. The series can be described thus: AUC in C57BL/6 mouse at 15 mg/kg, iv after 24 hrs by LC-MS/MS analysis. Format: ADME, organism-based. Also on record: dose 15 mg/kg, time < 24 hr, route intravenous. As to conditions: in vivo. An outline of the steps:
as §1

Series [8] relates to Mus musculus. The series can be described thus: AUC in C57BL/6 mouse at 30 mg/kg, po after 24 hrs by LC-MS/MS analysis. Format: ADME, organism-based. Details: time < 24 hr, dose 30 mg/kg, route oral. The settings on record: in vivo. An outline of the steps: as §1
Series [9] relates to Mus musculus. The series can be described thus: Half life in C57BL/6 mouse at 15 mg/kg, iv after 24 hrs by LC-MS/MS analysis. As to conditions: in vivo. It is filed as ADME, organism-based. The method in brief: as §1
Series [10] concerns Mus musculus. The series can be described thus: Half life in C57BL/6 mouse at 30 mg/kg, po after 24 hrs by LC-MS/MS analysis. Format: ADME, organism-based. The settings on record: in vivo. The method in brief: as §1
Series [11] in a line: Clearance in C57BL/6 mouse at 15 mg/kg, iv after 24 hrs by LC-MS/MS analysis. Format: ADME, organism-based. The settings on record: in vivo. An outline of the steps: as §1
Series [12] deals with Mus musculus. Nature of the series: Volume of distribution at steady state in C57BL/6 mouse at 15 mg/kg, iv after 24 hrs by LC-MS/MS analysis. As to conditions: in vivo. It is filed as ADME, organism-based. An outline of the steps: as §1
In series [13] the test system is Mus musculus. Nature of the series: Oral bioavailability in C57BL/6 mouse at 30 mg/kg after 24 hrs by LC-MS/MS analysis. The settings on record: in vivo. It is filed as ADME, organism-based. The method in brief: as §1

Sequence of Menin/Histone-lysine N-methyltransferase MLL (Q03164 1-2718 partner limits assumed, one chain of several): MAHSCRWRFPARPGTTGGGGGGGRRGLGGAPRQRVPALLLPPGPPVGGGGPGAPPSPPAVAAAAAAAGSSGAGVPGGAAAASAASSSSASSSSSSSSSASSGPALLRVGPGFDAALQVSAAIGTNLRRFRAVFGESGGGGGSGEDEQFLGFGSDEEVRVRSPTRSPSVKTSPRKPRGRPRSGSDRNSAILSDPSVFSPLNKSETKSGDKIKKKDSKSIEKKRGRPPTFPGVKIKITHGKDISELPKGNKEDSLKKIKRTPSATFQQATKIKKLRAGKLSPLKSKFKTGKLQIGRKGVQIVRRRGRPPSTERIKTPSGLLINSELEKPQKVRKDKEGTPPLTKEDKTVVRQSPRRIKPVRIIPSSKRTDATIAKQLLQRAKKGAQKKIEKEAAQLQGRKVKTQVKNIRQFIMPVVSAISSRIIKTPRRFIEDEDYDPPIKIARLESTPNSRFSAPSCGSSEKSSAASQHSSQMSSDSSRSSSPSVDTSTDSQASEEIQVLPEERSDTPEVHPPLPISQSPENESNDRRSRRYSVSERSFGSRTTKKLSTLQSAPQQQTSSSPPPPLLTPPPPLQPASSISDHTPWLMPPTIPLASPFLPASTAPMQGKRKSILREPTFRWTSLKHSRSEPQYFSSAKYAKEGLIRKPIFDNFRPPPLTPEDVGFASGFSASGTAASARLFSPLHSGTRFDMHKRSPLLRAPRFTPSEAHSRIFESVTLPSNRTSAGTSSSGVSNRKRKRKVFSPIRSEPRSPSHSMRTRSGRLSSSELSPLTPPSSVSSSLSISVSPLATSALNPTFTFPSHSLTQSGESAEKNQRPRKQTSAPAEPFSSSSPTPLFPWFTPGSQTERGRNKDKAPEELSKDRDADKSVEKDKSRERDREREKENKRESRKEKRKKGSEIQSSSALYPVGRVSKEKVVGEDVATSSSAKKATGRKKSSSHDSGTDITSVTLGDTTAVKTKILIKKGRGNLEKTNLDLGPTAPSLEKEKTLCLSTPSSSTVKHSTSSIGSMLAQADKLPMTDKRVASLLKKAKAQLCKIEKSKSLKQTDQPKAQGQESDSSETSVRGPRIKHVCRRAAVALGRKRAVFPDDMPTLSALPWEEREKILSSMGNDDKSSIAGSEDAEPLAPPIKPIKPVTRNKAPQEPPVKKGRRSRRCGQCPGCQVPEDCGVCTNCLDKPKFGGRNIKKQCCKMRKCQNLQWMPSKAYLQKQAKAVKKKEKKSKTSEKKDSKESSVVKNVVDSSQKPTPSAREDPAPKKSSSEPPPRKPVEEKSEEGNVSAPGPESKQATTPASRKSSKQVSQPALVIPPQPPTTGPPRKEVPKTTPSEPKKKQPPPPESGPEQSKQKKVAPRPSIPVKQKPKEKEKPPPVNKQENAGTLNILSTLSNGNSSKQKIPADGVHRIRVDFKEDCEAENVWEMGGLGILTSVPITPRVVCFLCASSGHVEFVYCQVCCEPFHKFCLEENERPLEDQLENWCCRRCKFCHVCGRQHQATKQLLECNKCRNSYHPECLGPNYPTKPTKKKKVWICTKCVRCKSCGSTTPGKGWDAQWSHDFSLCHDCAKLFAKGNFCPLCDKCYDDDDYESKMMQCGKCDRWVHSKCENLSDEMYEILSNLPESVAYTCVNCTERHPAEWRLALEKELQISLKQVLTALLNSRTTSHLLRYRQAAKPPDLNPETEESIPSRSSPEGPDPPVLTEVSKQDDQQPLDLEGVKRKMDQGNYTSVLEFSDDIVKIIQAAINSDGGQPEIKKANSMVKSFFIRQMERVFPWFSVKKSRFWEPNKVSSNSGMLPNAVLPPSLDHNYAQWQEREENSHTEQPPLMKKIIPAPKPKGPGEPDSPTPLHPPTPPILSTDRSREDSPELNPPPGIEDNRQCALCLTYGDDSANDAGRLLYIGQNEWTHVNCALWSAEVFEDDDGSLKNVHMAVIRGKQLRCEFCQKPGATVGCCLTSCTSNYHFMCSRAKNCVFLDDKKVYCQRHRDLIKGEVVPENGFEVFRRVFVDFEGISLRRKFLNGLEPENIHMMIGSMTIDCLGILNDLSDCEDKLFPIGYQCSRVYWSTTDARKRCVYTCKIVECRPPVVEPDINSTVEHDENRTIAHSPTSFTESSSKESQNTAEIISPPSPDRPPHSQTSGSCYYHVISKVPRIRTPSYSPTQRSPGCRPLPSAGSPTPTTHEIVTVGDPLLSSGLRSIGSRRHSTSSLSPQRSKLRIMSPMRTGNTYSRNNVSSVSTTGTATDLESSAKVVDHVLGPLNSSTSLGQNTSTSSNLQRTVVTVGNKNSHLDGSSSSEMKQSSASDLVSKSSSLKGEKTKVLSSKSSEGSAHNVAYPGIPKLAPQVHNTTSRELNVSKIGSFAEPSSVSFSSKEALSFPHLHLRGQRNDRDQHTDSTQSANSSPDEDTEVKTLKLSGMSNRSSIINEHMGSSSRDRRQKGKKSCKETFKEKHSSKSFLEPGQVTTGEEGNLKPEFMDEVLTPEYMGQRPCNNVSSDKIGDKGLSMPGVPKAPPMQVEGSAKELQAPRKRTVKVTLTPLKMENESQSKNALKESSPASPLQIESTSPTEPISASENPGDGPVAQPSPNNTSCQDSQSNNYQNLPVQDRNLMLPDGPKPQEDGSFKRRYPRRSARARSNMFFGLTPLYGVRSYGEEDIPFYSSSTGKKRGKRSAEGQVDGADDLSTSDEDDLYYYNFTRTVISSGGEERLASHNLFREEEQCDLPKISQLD
Sequence of Menin/Histone-lysine N-methyltransferase MLL (Q03164 2719-3969 partner limits assumed, one chain of several): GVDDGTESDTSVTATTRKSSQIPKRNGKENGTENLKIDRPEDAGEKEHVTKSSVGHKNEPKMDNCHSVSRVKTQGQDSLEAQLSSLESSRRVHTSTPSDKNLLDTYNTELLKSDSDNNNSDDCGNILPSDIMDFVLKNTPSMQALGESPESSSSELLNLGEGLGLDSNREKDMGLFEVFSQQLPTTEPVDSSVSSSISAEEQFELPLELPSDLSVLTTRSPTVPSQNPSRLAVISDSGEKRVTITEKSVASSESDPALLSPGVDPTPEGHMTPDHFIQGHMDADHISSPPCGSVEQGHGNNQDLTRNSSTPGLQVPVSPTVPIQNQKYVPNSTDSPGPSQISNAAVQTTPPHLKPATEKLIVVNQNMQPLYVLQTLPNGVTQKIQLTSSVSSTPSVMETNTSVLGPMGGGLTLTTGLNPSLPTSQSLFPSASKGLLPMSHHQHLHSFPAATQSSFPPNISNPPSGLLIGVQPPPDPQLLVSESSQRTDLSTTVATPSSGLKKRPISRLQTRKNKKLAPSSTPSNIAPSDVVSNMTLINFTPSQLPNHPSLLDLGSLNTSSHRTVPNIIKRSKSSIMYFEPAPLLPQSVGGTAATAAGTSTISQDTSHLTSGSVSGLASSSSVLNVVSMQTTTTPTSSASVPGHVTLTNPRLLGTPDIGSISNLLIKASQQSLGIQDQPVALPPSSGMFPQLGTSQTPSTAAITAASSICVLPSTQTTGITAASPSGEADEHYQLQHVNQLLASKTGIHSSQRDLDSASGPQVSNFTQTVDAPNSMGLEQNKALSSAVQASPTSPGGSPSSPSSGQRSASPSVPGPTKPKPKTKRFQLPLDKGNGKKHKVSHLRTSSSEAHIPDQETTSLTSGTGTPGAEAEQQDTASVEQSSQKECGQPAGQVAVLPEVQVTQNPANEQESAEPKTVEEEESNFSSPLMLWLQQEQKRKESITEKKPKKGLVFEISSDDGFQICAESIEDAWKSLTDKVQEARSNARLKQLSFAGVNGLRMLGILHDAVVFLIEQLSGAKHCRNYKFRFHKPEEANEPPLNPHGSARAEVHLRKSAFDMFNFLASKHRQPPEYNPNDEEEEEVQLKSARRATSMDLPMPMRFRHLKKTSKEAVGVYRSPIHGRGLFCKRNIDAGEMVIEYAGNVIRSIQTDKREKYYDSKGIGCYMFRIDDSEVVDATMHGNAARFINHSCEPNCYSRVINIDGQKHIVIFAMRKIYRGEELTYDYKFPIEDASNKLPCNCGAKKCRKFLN

The compound `N#Cc1cc2cc(CN3CCC(Nc4ncnc5sc(CC(F)(F)F)cc45)CC3)ccc2[nH]1` registered a Kd at Menin of 0.0236 µM. In [1], this compound came in with an IC50 of 0.031 µM. In addition, the values for the GI50 in series [2] and in series [3] were 0.55 µM and 3 µM, respectively. Besides, the RatioGI50 with Bone marrow cell worked out at 5.5. Further, the t1/2 is 0.113 h in [4], 3.1 h in the series with Mus musculus [9] and 3.1 h in the series with Mus musculus [10]. In the series on Mus musculus [5], the Tmax was found to be 1 h. The compound also yielded a Cmax with Mus musculus [6] of 1.516 µg/mL. For the same compound, the results for the AUC with Mus musculus [7] and with Mus musculus [8] were 6.576 µg·h/mL and 7.509 µg·h/mL, respectively. The clearance in series [11] was determined as 2.29 L/h/kg. The compound also yielded a Vdss with Mus musculus [12] of 6.516 L/kg. The compound further came in with a F in the series on Mus musculus [13] of 57%.
In series [1], `COc1cc2[nH]c(C#N)cc2c(C)c1CN1CCC(Nc2ncnc3sc(CC(F)(F)F)cc23)CC1` displayed an IC50 of 0.04 µM. In addition, the GI50 in [2] was 0.1 µM; in [3], 11 µM. Besides, the RatioGI50 with Bone marrow cell turned out to be 110. Further, the results for the t1/2 (in series [4]; in the series with Mus musculus [9]; with Mus musculus [10]) were 0.65 h, 1.8 h and 2 h, respectively. The Tmax in the series with Mus musculus [5] was 0.5 h. For the same compound, the Cmax with Mus musculus [6] was 2.113 µg/mL. Besides, the AUC in the series with Mus musculus [7] stood at 9.397 µg·h/mL; with Mus musculus [8], 8.717 µg·h/mL. In series [11], the clearance is 1.6 L/h/kg. For the same compound, the Vdss in the series with Mus musculus [12] stood at 3.698 L/kg. In addition, the F with Mus musculus [13] is given as 46%.

Values taken from ChEMBL document CHEMBL3779881, “Property Focused Structure-Based Optimization of Small Molecule Inhibitors of the Protein-Protein Interaction between Menin and Mixed Lineage Leukemia (MLL)” (J Med Chem, 2016).
